Compounds with a hit are over-represented: about 2.8% of the library has one in this group of screens.
pPAFAH inh: pPAFAH enzyme inhibitors, primary screen, biochemical, fluorescence polarization, human | Platelet-activating factor acetylhydrolase (Homo sapiens), Q13093 | recombinant pPAFAH, FP-rhodamine probe fluorescence polarization | inhibition, % at 3.39 µM | 1.5% of 330,000 active | AID 463082, 2010;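 active = inhibition above the mean inhibition across the screen plus 3 SD, cut at about 25% in these data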;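 note: inhibitors block binding of the rhodamine activity-based probe so polarization drops; 0% = enzyme with DMSO and 100% = wells lacking pPAFAH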
HTRA1 inhibitor: HTRA1 serine protease inhibitors, primary screen, biochemical, fluorescence polarization, HTS; 0.5% of 340,000 active; Q92743; recombinant HTRA1, FP-rhodamine activity-based probe; inhibition, % at 5.96 µM; AID 504803, 2011; in the data active = inhibition above about 36%;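 note: 0% = enzyme with DMSO and 100% = wells lacking enzyme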
PAFAH1B3 FP inh: PAFAH1B3 enzyme inhibitors, primary screen, biochemical, fluorescence polarization, human; recombinant PAFAH1B3, FP-rhodamine probe; AID 492972, 2010; inhibition, % at 3.39 µM; 0.28% of 340,000 active; Platelet-activating factor acetylhydrolase IB subunit alpha1 (Homo sapiens), Q15102;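 active = inhibition above the screen-wide average of all tested compounds plus 3 SD, cut at about 25% in these data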;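 note: 0% = enzyme with DMSO only and 100% = wells lacking PAFAH1B3 protein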
PAFAH2 inh: PAFAH2 enzyme inhibitors, primary screen, biochemical, fluorescence polarization, human | Platelet-activating factor acetylhydrolase 2, cytoplasmic (Homo sapiens), Q99487 | recombinant PAFAH2, FP-rhodamine activity probe | inhibition, % at 3.39 µM | 0.99% of 340,000 active | AID 492956, 2010;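 active = inhibition above the mean over all tested compounds plus 3 SD, cut at about 30% in these data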;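 note: inhibitors block probe labeling of enzyme so polarization drops; 0% = enzyme with DMSO and 100% = wells lacking PAFAH2 protein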
PAFAH1B2 FP inh: PAFAH1B2 enzyme inhibitors, primary screen, biochemical, fluorescence polarization, human. inhibition, % at 3.39 µM. Platelet-activating factor acetylhydrolase IB subunit alpha2 (Homo sapiens), P68402. 1.2% of 340,000 active. recombinant PAFAH1B2, FP-rhodamine activity probe. AID 492953, 2010;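 active = inhibition above the mean of all tested compounds plus 3 SD, cut at about 24% in these data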;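 note: 0% = enzyme with DMSO and 100% = wells lacking PAFAH1B2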
Target sequence (P68402 whole entry, looked up): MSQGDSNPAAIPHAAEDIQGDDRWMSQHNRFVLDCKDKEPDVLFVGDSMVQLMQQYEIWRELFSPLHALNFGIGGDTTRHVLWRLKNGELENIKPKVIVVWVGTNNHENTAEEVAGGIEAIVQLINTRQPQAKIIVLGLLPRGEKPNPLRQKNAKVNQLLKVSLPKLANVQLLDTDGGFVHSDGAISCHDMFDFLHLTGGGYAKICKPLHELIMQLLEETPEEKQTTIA
ABHD4 inh: ABHD4 inhibitors, primary screen, biochemical, fluorescence polarization, mouse; purified mABHD4, FP-Rh probe fluorescence polarization; inhibition, % at 8.92 µM; 0.54% of 370,000 active; AID 720543, 2013;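 active = inhibition exceeding the mean over every tested compound plus 3 SD, cut at about 30% in these data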;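 note: 0% = plate median of compound wells and 100% = S159A mutant with DMSO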
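Doses – 8.92 µM, single dose · Material – wild-type mouse ABHD4 protein · Replication – single well per compound (singlicate) · Measure – percent inhibition of probe binding, normalized to plate controls · Schedule – 45 min compound pre-incubation plus 60 min probe step, 25 °C · Detection – fluorescence polarization with parallel and perpendicular emission, 525/598 nm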
Active calls of the source: *; · = no result given.

SMILES	pPAFAH inh	HTRA1 inhibitor	PAFAH1B3 FP inh	PAFAH2 inh	PAFAH1B2 FP inh	ABHD4 inh
CC(CS(=O)(=O)c1ccc2c(c1)NC(=O)CS2)C(=O)NCc1ccccc1Cl (configuration not stated)	14	-10	-4	9	2	3
CCCC[C@@H]1C=C(C(=O)O)[C@H](c2ccc(C)cc2)N1S(=O)(=O)c1ccc(C)cc1	6	-5	3	15	2	8
CCOc1ccc(NS(=O)(=O)c2ccc(SC)cc2)cc1	34*	-22	4	-6	-1	-6
CCOc1ccc2nc(SCC(=O)NC(=O)NCc3ccco3)sc2c1	26*	-32	6	-5	-20	-20
COc1ccc(-n2cc(-c3ccccc3)c3c(NCCOCCO)ncnc32)cc1	28*	1	6	-8	0	0
CSc1nsc(/C=C/Nc2ccc(F)cc2)c1C#N	9	-13	-9	-7	0	2
CCOc1ccc(C(=O)N/N=C/c2ccc(-c3ccc(S(=O)(=O)Nc4ncccn4)cc3)o2)cc1	11	-7	-7	8	3	-8
N#Cc1c(SCC(=O)Nc2ccc(Cl)cc2Cl)sc2c(O)cc(=O)[nH]c12	30*	-27	8	10	1	-2
CN(CC(=O)Nc1ccccc1Cl)C(=O)COC(=O)c1ccc([N+](=O)[O-])s1	10	36	48*	34*	19	-5
O=C(NCCc1cccc(F)c1)c1cc2ccccn2n1	·	·	·	·	·	-4
O=C(Nc1nncs1)c1cccc(S(=O)(=O)N2CCCC2)c1	5	-6	15	4	3	10
COc1ccc(NC(=O)COC(=O)CCC2CCCCC2)cc1	32*	-9	4	32*	12	-1
O=C(c1ccc(COc2ccc(Br)cc2)o1)N1N=C(C(F)F)CC1(O)C(F)F (configuration not stated)	10	-22	-2	-2	29*	-37
O=C(NCCN1CCOCC1)c1ccc(S(=O)(=O)Nc2ccccc2)cc1	21	3	11	3	4	3
O=[N+]([O-])c1cc(S(=O)(=O)Nc2ccccc2)ccc1N1CCN(c2ccc(O)cc2)CC1	30*	2	12	7	0	9
C[N+]1=C(N)N[C@@]2(C=C3CCCCC3n3c(=O)n(-c4ccccc4)c(=O)n32)C1 (some centres not stated)	·	·	·	·	·	4
COc1ccc(N2CCN(C(=O)CCNS(=O)(=O)c3ccccc3)CC2)cc1	3	-4	-3	4	0	-1
COC(=O)CCCC1=CC2=CC(=O)C(C)(OC(=O)C3CCCC3)C(=O)C2=CO1 (configuration not stated)	32*	20	-1	1	6	·
COC(=O)[C@@]12CCCCC3=C1N(CCC3)C(=O)[C@H]2CC(=O)N1CCSCC1	·	·	·	·	·	2
O=C(NNC(=O)C12CC3CC(CC(C3)C1)C2)c1ccccc1F	3	8	9	14	9	4
CC[n+]1ccc(C)c2cc(S(=O)C(F)(F)F)ccc21 (configuration not stated)	12	42*	4	-2	4	·
CC(C)(C)c1ccc(CCC(CC(=O)O)CC(=O)O)cc1	7	1	14	-1	27*	-8
O=C(CSCc1ccccc1Cl)NNC(=S)Nc1ccccc1	29*	16	-5	8	8	3
COc1cccc2cc3c(nc12)C[C@@H]1CCCC(=O)N2CCC[C@@]12C3	·	·	·	·	·	1
CC1CCN(S(=O)(=O)c2cccc(C(=O)Nc3nncs3)c2)CC1	-2	-2	6	5	26*	-2
Cc1ccc(NS(=O)(=O)c2ccc(C(=O)NCCN3CCOCC3)cc2)cc1	25*	5	3	6	7	-5
CCN(CC)C(=O)[C@H]1C[C@H](CC(=O)NC/C=C(\C)CCC=C(C)C)C(=O)N2CCc3c([nH]c4cc(-c5ccco5)ccc34)[C@]12C	33*	-13	3	7	6	5

High-throughput results from PubChem.
